# Only some compounds are listed: those with a hit (about 0.72% of all), similar ones and a draw of the others.
# mIAP act – increases mouse intestinal alkaline phosphatase activity | muIAP, CDP-Star luminescence, 30 min; stronger effect = higher value; 1 = vehicle-only enzyme signal, 0 = enzyme-free wells | activation factor at 10 µM | 0.24% of 330,000 active | AID 2805;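 active means activation factor of at least 2 at 20 µM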
#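 Assay system: mouse IAP enzyme; reagent: chemiluminescent substrate CDP-Star; dosing: test compounds delivered from DMSO solution; schedule: 30 min at room temperature; measured by: luminescence from enzymatic CDP-Star hydrolysis; controls: DMSO-only wells and no-enzyme negative control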
# hIAP activ – human IAP activation; P09923; purified human IAP, CDP-Star luminescence, 30 min; stronger effect = higher value; 1 = vehicle-only enzyme, 0 = enzyme-free background; activation factor at 10 µM; 0.16% of 330,000 active; AID 2524;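 active means activation factor of the enzyme at least 2-fold when tested at 20 µM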
# Target sequence (P09923 whole entry, looked up): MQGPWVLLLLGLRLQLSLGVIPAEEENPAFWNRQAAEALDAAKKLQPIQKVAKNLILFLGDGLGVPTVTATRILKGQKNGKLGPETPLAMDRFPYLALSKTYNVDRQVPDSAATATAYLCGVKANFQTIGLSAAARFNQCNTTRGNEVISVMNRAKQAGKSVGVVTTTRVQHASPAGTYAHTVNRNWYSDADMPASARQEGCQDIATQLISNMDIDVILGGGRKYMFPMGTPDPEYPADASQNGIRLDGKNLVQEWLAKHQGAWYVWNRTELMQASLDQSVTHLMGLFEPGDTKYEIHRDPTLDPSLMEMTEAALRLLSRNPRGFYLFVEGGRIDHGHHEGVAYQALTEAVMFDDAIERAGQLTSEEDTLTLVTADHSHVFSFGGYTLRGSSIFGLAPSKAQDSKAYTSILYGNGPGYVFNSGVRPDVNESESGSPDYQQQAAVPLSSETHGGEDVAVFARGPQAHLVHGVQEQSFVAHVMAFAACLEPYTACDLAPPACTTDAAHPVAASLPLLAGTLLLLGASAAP
# hIAP inh – human IAP inhibition | P09923 | purified IAP, CDP-Star luminescence, 30 min | inhibition, % at 10 µM | 0.12% of 330,000 active | AID 2544;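 active means inhibition reaching a set limit with compound at 10 µM in the primary screen, cut at about 35% in these data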;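 further: plate controls were DMSO wells with enzyme for no effect and no-enzyme buffer wells for full effect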
# bIAP activator – increases bovine intestinal alkaline phosphatase activity; purified bovine IAP, CDP-star luminescence, 30 min; stronger effect = higher value; fold of DMSO-control signal, blank-subtracted; activation factor at 20 µM; 0.17% of 200,000 active; AID 1016;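 active means activation factor of 2 or more at 20 µM, a signal rise over negative controls twice the positive control's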
# bIAP inhibitor – blocks bovine intestinal alkaline phosphatase activity; purified bovine IAP, CDP-star luminescence, 30 min; inhibition, % at 20 µM; 190,000 tested, under 10 active; AID 1019;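 active means over 50% inhibition of intestinal alkaline phosphatase at 20 µM in the single-dose screen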
#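 Incubation: 30 min reaction at room temperature / Material: purified bovine intestinal alkaline phosphatase (IAP) enzyme / Input: enzyme at 1/65,000,000 dilution / Dosing: 20 µM single dose / Signal: CDP-star luminescence signal / Reagent: CDP-star chemiluminescent phosphatase substrate, 30 µM final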
# mIAP inh – mouse IAP inhibition; purified mouse IAP, CDP-Star luminescence, 30 min; inhibition, % at 10 µM; 0.2% of 330,000 active;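 active means inhibition of at least 40% at 10 µM in the primary screen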;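 further: plate controls were DMSO with enzyme for no effect and no enzyme wells for full effect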
# hIAP act confirm – human IAP activation confirmation | activation (%Activity, negative = activation), % at 8.3 µM | purified IAP, CDP-Star luminescence, 30 min; stronger effect = lower value | shares compounds with hIAP activ | 10% of 880 active;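 active means at least twofold enzyme activation in any of six single-dose repeats, which the averaged readout prints as negative percent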
# Active calls of the source: *; x = not tested or not shown.
SMILES,mIAP act,hIAP activ,hIAP inh,bIAP activator,bIAP inhibitor,mIAP inh,hIAP act confirm
Cc1ccc(C(C)NC(=S)NC2CCCCC2)cc1C (stereo unspecified),1.62,0.956,4.4,x,x,-62.0,x
CC(C)CCNc1ncnc2c1nnn2Cc1ccccc1Cl,0.964,0.199,80.1*,0.9,6.6,3.6,40.2
CC(=O)Nc1cccc(C(=O)NNC(=O)c2n[nH]c(=O)c3ccccc23)c1,0.871,2.33*,-132.9,x,x,12.9,-124.9*
CCCn1c(/C=C/c2ccccc2)nc2ccccc21,0.965,3.14*,-213.7,0.8,21.0,3.5,36.8
C[C@H](NC(=O)c1nc[nH]c1C(=O)N1CCc2ccccc2C1)C(=O)OC(C)(C)C,1.15,2.71*,-170.5,x,x,-14.5,-56.9
OC(c1nc2ccccc2[nH]1)C(O)c1nc2ccccc2[nH]1 (stereo unspecified),0.998,2.46*,-146.1,x,x,0.2,-3.9
S=c1[nH]nc(-c2cc(-c3ccccc3)n[nH]2)n1/N=C/c1ccc(Cl)cc1,0.995,2.03*,-102.9,x,x,0.5,3.5
c1ccc(-c2nnc(CN3CCC4(CC3)OCCO4)o2)cc1,0.958,0.587,41.3*,0.9,6.6,4.2,29.7
Cn1c(CNC(=O)CCNC(=O)c2cccc(F)c2)cc(=O)n(C)c1=O,0.934,0.621,37.9*,x,x,6.6,3.1
N#C/C(=C\c1ccc(-c2cccc([N+](=O)[O-])c2)o1)C(=O)Nc1nc(-c2cccs2)cs1,0.723,0.532,46.8*,x,x,27.7,-64.4
CCOC(=O)C1CCN(C(=O)C2(NC(=O)Nc3ccccc3C)CCCCC2)CC1,1.07,1.21,-21.0,x,x,-7.0,x
COc1cc(/C=C2\SC(=S)N(NC(=O)c3ccc(O)cc3)C2=O)ccc1O,0.659,0.564,43.6*,x,x,34.1,1.7
O=C(O)CCC(=O)Nc1ccccc1C(=O)NC1CCCCC1,1,2.1*,-109.5,0.9,10.7,0.0,-5.9
CCOc1ccc(/C=N/NC(=O)c2[nH]ncc2Br)c(O)c1,0.792,2.08*,-107.9,1.4,-38.9,20.8,-294.4*
CCN1/C(=C\c2ccc3cc(C)ccc3[n+]2CC)Sc2cc(C)c(C)cc21,x,x,x,0.6,37.4,x,x
CN1CCN(C(=O)c2ccc3c(c2)OCCO3)CC1,1,0.63,37.0*,0.9,10.7,0.0,7.9
COCCN(C(=O)COC(=O)c1cccnc1SC)c1c(N)n(Cc2ccccc2)c(=O)[nH]c1=O,1.01,1.02,-1.9,x,x,-1.2,x
COc1ccc(C(=O)NC(=S)NNC(=O)c2ccc(NC(C)=O)cc2)cc1Br,0.834,2.1*,-110.2,1.4,-39.1,16.6,1.9
C1CCCCCC(NCCN2CCNCC2)CCCCC1,1.08,1.09,-9.4,x,x,-8.1,x
CCOc1cc(/C=C2\SC(=S)N(N3CCOCC3)C2=O)ccc1O,0.622,0.612,38.8*,x,x,37.8,-33.0
Oc1ccc(-c2cn3ccccc3n2)cc1O,0.972,0.507,49.3*,x,x,2.8,12.2
COc1ccc(OC)c(NC(=O)c2cc(-c3ccc(C)cc3O)n[nH]2)c1,1.04,2.16*,-116.4,1.4,-36.6,-3.7,-36.0
Cc1ccc(S(=O)(=O)N(C)c2ccc(OC(=O)c3cccs3)cc2)cc1,0.956,1.13,-13.3,x,x,4.4,x
Cc1nc2ccccc2c(=O)n1NC(=O)c1ccc(Cl)c(Cl)c1,0.964,0.962,3.8,x,x,3.6,x
CC(C)N(C(=O)[C@H]1C[C@H](CC(=O)NCCc2ccccn2)C(=O)N2CCc3c([nH]c4cc(CCC(=O)N(C)C)ccc34)[C@]12C)C(C)C,1.02,x,x,x,x,-1.6,x
SMILES,mIAP act,hIAP activ,hIAP inh,bIAP activator,bIAP inhibitor,mIAP inh,hIAP act confirm
CCOc1cc(Br)c(CN2C(=O)NC3(CCCCCC3)C2=O)cc1OCC,0.97,0.928,7.2,x,x,3.0,x
Nc1ncc(Br)cc1S(=O)(=O)Nc1cc(C(F)(F)F)cc(C(F)(F)F)c1,0.968,1.05,-4.9,x,x,3.2,x
OCCNc1ncnc2c1nnn2Cc1ccccc1,1.09,0.905,9.5,x,x,-9.0,x
O=C(CCN1C(=O)/C(=C/c2ccccc2Cl)SC1=S)NNC(=O)c1ccccc1O,0.731,2.08*,-108.4,x,x,26.9,62.3
Cc1ccc(OCc2cc(C(=O)N3CCN(CC(=O)NC(C)C)CC3)no2)cn1,0.933,1.17,-17.4,x,x,6.7,x
Cc1ccc(C(=O)N(Cc2cccs2)C2CCS(=O)(=O)C2)cc1 (stereo unspecified),0.949,0.582,41.8*,x,x,5.1,-2.6
Cc1ccc(NC(=O)CCC(=O)NNC(=S)Nc2ccccc2)c(C)c1,1.08,2.06*,-106.3,1.5,-54.1,-7.7,-25.3
O=C(NC(=S)NNC(=O)c1ccccc1O)c1ccc(F)cc1,0.691,2.08*,-108.4,x,x,30.9,62.4
CCc1nnc(NC(=O)CCC(=O)NCCc2ccccc2)s1,0.979,1.1,-10.2,x,x,2.1,x
O=C(N/N=C/c1ccc(OC(=O)c2ccccc2Cl)cc1)c1ccccn1,1.02,1.2,-20.1,x,x,-1.7,x
O=C(Nc1ccn(Cc2cccc3ccccc23)n1)c1cccnc1,0.97,0.896,10.4,1,-4.3,3.0,x
O=C(Nc1nccs1)c1nc[nH]c1C(=O)N1CCc2ccccc2C1,0.945,2.09*,-109.1,x,x,5.5,-48.5
O=C1/C(=C/c2ccc(F)cc2)SC(=S)N1N1CCOCC1,0.958,0.876,12.4,x,x,4.2,x
O=C1CC(c2ccccc2)n2nc(NC(=O)c3ccccc3)nc2N1 (stereo unspecified),0.97,0.964,3.6,0.9,6.4,3.0,x
COc1cccc(C(=O)NCC(=O)NNc2ncnc(N)c2[N+](=O)[O-])c1,0.832,2.71*,-170.7,1.3,-26.0,16.8,7.6
COCC(=O)N1CCC(Oc2ccc(C(=O)NCc3cc(C)no3)cc2)CC1,1.06,0.64,36.0*,x,x,-6.0,-4.0
CC(=O)N1CCOc2ccc(S(=O)(=O)N3CCCC(C)C3)cc21 (stereo unspecified),1.08,0.568,43.2*,x,x,-8.4,54.0
Cc1ccc(O)c(-c2cc(C(=O)NCc3ccc4c(c3)OCO4)[nH]n2)c1,1.31,2.06*,-105.8,0.9,6.0,-31.4,19.7
Cc1cc(OCC(=O)Nc2cccc(S(=O)(=O)N3CCCC3)c2)ccc1Cl,1.42,1.07,-7.5,x,x,-41.5,x
O=C(NC1CCN(C(=O)Nc2cccc(Cl)c2)CC1)c1ccccc1,1.01,0.962,3.8,x,x,-1.3,x
CCC(C)(C)NC(=O)C(c1ccccc1F)N(C(=O)c1ccn[nH]1)c1ccccc1 (stereo unspecified),1.29,1.2,-20.3,0.9,12.9,-28.8,x
